ChEMBL document CHEMBL1629499, “Synthesis, crystal structure and biological evaluation of novel 2-(5-(hydroxymethyl)-3-phenyl-1H-pyrazol-1-yl)-1-phenylethanol derivatives” (Eur J Med Chem, 2010)
The source made the active and inactive calls. No cut-off for these calls is given here.

How the values were obtained:
Assay type in all cases: functional, cell-based
A549 [1] = experiment: Anticancer activity against human A549 cells assessed as cell viability at 60 uM after 48 hrs by phase contrast microscopy
How it was run: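 A549 lung cancer cells grown in RPMI 1640 with 10% bovine calf serum and 80 U/ml gentamicin at 37 °C, 5% CO2, seeded at 6250/cm². After 48 h exposure, cells inspected by phase contrast microscopy for morphology and cell number.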

A549 [2] = experiment: Anticancer activity against human A549 cells assessed as upregulation of LC3-2 expression at 60 uM after 48 hrs by Western blot analysis
How it was run: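 After 48 h treatment, A549 cells washed in ice-cold PBS and lysed in 0.5% SDS buffer (25 mM Tris-HCl pH 7.5, EDTA, NaCl, PMSF, protease inhibitors). Protein measured by Bradford. Equal protein run on 15% SDS-PAGE, transferred to PVDF, probed overnight at 4 °C with primary antibody, β-actin as loading control. HRP secondary, chemiluminescent detection on film, bands quantified by densitometry.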

A549 [3] = experiment: Induction of apoptosis in human A549 cells assessed as morphological changes at 60 uM after 48 hrs by Hoechst 33258 staining-based fluorescence microscopy
How it was run: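 A549 cells exposed 48 h, stained with Hoechst 33258 and examined by fluorescence microscopy for chromatin condensation and nuclear DNA fragmentation.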

A549 [4] = experiment: Induction of necrosis in human A549 cells assessed as LDH release at 60 uM after 48 hrs
How it was run: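 LDH activity measured in culture medium of A549 cells after 48 h exposure and compared with control cells.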

A549 [5] = experiment: Cell cycle arrest in human A549 cells assessed as accumulation in G1 phase at 60 uM after 48 hrs using propidium iodide staining by flow cytometry (reference value: 22%)

`COc1ccc(C(O)Cn2nc(-c3ccccc3)cc2CO)cc1` (stereo unspecified) was tested, and the Activity (A549 [1]) was “inactive”.
With `OCc1cc(-c2ccccc2)nn1CC(O)c1ccc(Cl)cc1` (stereo unspecified) the Activity (A549 [2]) was “Active”, the Activity (A549 [3]) was “inactive” and the Activity (A549 [4]) was “inactive”.
With `COc1ccc(-c2cc(CO)n(CC(O)c3ccc(OC)cc3)n2)cc1` (stereo unspecified) the Activity (A549 [1]) was “inactive”.
For `OCc1cc(-c2ccc(Cl)cc2)nn1CC(O)c1ccccc1` (stereo unspecified), the Activity (A549 [1]) was “inactive”.
For `OCc1cc(-c2ccc(Cl)cc2)nn1CC(O)c1ccc(Cl)cc1` (stereo unspecified), the Activity (A549 [2]) was “Active”, the Activity (A549 [3]) was “inactive” and the Activity (A549 [4]) was “inactive”.
For `COc1ccc(-c2cc(CO)n(CC(O)c3ccc(Cl)cc3)n2)cc1` (stereo unspecified), the Activity (A549 [2]) was “Active”, the Activity (A549 [3]) was “inactive” and the Activity (A549 [4]) was “inactive”. For the same compound, the Activity (A549 [5]) was “inactive”.
In the case of `COc1ccc(C(O)Cn2nc(-c3ccc(Cl)cc3)cc2CO)cc1` (stereo unspecified), the Activity (A549 [1]) is reported as “inactive”.
For `COc1ccc(-c2cc(CO)n(CC(O)c3ccccc3)n2)cc1` (stereo unspecified), the Activity (A549 [1]) was “inactive”.
For `OCc1cc(-c2ccccc2)nn1CC(O)c1ccccc1` (stereo unspecified), the Activity (A549 [1]) was “inactive”.
